# Sampled rows, rich in hits. Any-hit rate of the full collection: about 1.3%.
# MDM2 E3 inh: Mdm2 E3 ligase (human) inhibition; Q00987; cell-based MDM2 ubiquitination luciferase reporter, 2 h; 0 = plate control, 100 = twice control, blank-subtracted; signal enhancement, % at 5 µM; 0.11% of 210,000 active;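 active = signal enhancement of 30% or more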;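 note: luminescence tracks abundance of the self-degrading MDM2-luciferase fusion protein; higher signal means inhibition of MDM2 E3 ligase activity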
#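 Test system: mammalian cells stably expressing self-ubiquitinating, self-degrading MDM2 E3–luciferase fusion; Amount: 2000 cells in each well; Medium: DMEM; Schedule: 4 h settle plus 2 h compound, 37 °C; Technique: SteadyLite luciferase luminescence after 15 min room-temperature reagent incubation; Benchmarks: plate control and blank wells.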
# Dynein transport: blocks dynein driven cargo transport along microtubules | 3617.4 mouse cells, GR-EGFP nuclear translocation imaging; test concentration mostly 20 µM; stimulated with dexamethasone, 1 µM; active compounds read low | 0.47% of 220,000 active | z-score, hits read low;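 active = plate z-score of nuclear minus cytoplasmic receptor signal below a set negative limit, without overly bright fluorescence or cell loss, cut at about -3.5 in these data, passing the limit was not always enough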;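 note: z-score of nuclear minus cytoplasmic ring GR-EGFP intensity difference per well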
#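 Buffer or medium – tet-free medium with charcoal-stripped serum · Signal – automated 10x imaging of fixed Hoechst-stained cells · Also added – dexamethasone agonist, 1.0 µM final, for 30 min · Incubation – induction 48 h, compound 1 h, agonist 30 min · Read-out – GR-EGFP nuclear translocation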
# Hsp70 act: Hsp70 transcriptional activation, primary screen | HeLa Hsp70 promoter luciferase reporter, luminescence; scaled: vehicle 0, proteasome-inhibitor control 100% | 0.04% of 200,000 active | activation, % at 10 µM;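 active = activation above the mean across all tested compounds plus 3 SD, cutoff set per campaign, cut at about 5.5% in these data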;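 note: 100% = MG132 at 30 µM as the positive control and 0% = DMSO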
# S1P3 antagonist: blocks the human S1P3 receptor | inhibition, % at 4.98 µM | 0.27% of 170,000 active | CHO S1P3 NFAT-BLA reporter, FRET fluorescence, antagonist mode;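 active = inhibition above the plate cutoff, the mean inhibition of test wells on that plate plus 3 SD, cut at about 28% in these data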;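 note: cells challenged with S1P at its EC80 of 0.8 µM; blue over green emission ratio from cleaved BLA substrate after 4 h stimulation; 0% = S1P-stimulated wells and 100% = unstimulated DMSO-only wells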
# S1P4 antag: human S1P4 receptor antagonism | S1P4-expressing cells, antagonist mode, reporter read-out | inhibition, % at 4.98 µM | 0.26% of 220,000 active; in the data active = inhibition above about 29%;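 note: 0% = wells stimulated with agonist and 100% = vehicle wells without agonist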
# Target sequence (O95977 whole entry, looked up): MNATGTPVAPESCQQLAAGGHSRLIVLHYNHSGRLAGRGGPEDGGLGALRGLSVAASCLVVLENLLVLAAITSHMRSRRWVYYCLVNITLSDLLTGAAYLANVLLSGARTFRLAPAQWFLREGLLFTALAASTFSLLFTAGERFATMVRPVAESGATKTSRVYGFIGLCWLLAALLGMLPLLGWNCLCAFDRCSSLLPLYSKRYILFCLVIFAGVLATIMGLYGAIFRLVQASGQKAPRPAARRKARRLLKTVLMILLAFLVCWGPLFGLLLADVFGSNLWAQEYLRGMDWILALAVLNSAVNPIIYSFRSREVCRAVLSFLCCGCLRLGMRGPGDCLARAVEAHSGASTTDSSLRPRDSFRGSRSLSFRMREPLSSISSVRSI
# S1P4 agonist: activates the human S1P4 receptor. O95977. S1P4-expressing cell line, agonist reporter assay. activation, % at 4.98 µM. 0.35% of 220,000 active; in the data active = activation above about 11%;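 note: 0% = DMSO vehicle and 100% = reference agonist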
# S1P4 agonist cf: confirmation of human S1P4 receptor agonists; shares compounds with S1P4 agonist; S1P4 agonist cell-based reporter assay; activation, % at 4.98 µM; 7% of 740 active; AID 1523; in the data active = activation above about 12%;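 note: 0% = vehicle and 100% = full reference agonist response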
# S1P1 agonist: counter-screen for S1P4 agonists: agonists of human S1P1; shares compounds with S1P4 agonist; S1P1 agonist cell-based assay, activation; activation, % at 4.98 µM; 4% of 740 active; in the data active = activation above about 21%;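 note: 0% = vehicle wells and 100% = reference agonist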
# Target sequence (P21453 whole entry, looked up): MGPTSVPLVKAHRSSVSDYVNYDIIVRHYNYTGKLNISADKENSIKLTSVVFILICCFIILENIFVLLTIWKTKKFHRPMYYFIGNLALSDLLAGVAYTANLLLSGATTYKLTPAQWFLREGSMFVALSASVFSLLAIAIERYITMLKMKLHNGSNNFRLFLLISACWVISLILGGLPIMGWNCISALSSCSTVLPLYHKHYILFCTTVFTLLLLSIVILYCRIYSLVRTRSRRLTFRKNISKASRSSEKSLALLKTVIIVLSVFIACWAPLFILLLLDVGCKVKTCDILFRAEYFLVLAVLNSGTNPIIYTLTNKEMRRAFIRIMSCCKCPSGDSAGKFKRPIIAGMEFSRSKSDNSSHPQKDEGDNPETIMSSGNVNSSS
# S1P4 antag cf: human S1P4 antagonism, confirmation; shares compounds with S1P4 antag; S1P4-expressing cell line, antagonist mode, reporter read-out; inhibition, % at 4.98 µM; 71% of 520 active; in the data active = inhibition above about 30%
# S1P1 antagonist: counter-screen for S1P4 antagonists: antagonists of human S1P1; shares compounds with S1P4 antag; cell-based S1P1 antagonist counterscreen, inhibition; inhibition, % at 4.98 µM; 37% of 520 active; in the data active = inhibition above about 40%;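 note: receptor stimulated with S1P near its EC80; 0% = agonist stimulated wells and 100% = vehicle only wells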
# Starred values were filed as active, the others as inactive; nt = no result given.
SMILES,MDM2 E3 inh,Dynein transport,Hsp70 act,S1P3 antagonist,S1P4 antag,S1P4 agonist,S1P4 antag cf,S1P1 antagonist,others
COc1cc(C(C)=O)ccc1OC(=O)c1cc2cccc(OC)c2oc1=O,-6.2,0.692,-0.5,-1.2,0.3,13.6*,nt,nt,S1P4 agonist cf=-3.0;S1P1 agonist=-5.0
O=C(c1cnn2c(C(F)F)cc(-c3ccccc3)nc12)N1CCN2CCCC2C1 (stereo not given),-87.8,-0.127,0.5,-20.5,35.0*,-0.4,-0.5,3.1,
COc1cccc2c1OC1(CCN(C(C)C)CC1)N1N=C(c3cccnc3)CC21 (stereo not given),-1.3,-1.48,nt,3.0,-5.1,-1.2,nt,nt,
CC(C)(C)c1ccc(C(O)CCCN2CCC(C(O)(c3ccccc3)c3ccccc3)CC2)cc1 (stereo not given),nt,-6.22,-0.2,-10.1,32.6*,-1.1,6.4,-5.6,
O=C(CSc1nc(C2CCCCC2)n(-c2ccccc2)n1)NCCN1C(=O)CSC1=O,-4.7,-0.194,-0.4,-15.7,-34.0,-1.4,nt,nt,
Cc1ccc(NC(=O)COC(=O)c2ccc([N+](=O)[O-])o2)cc1S(=O)(=O)N1CCCCC1,-3.5,-0.725,0.0,-11.4,-4.8,0.2,nt,nt,
CC(C)(C)OC(=O)N[C@@H](Cc1ccccc1)c1nnc(S(=O)(=O)Cc2cccc(F)c2)o1,6.2,-0.989,-0.1,-9.4,78.4*,-4.5,93.7*,10.5,
N#Cc1ccc(/C=C/C(=O)c2ccccc2)cc1,-7.5,-1.98,nt,1.1,86.3*,-0.7,89.9*,21.9,
Cc1ccc(-c2nnc(Cc3ccc([N+](=O)[O-])cc3)o2)cc1,-35.6,1.32,0.1,-20.9,-4.9,1.2,nt,nt,
Cc1noc(C)c1-c1nc(CS(=O)(=O)c2ccccc2)no1,-6.7,-1.18,nt,-11.5,-3.5,-0.2,nt,nt,
CC12c3ccccc3C(c3ccccc31)C1C(=O)N(c3cccnc3)C(=O)C12 (stereo not given),-7.0,-0.132,-0.4,3.2,-8.7,-1.4,nt,nt,
CCOc1ccc(NC(=O)Nc2cc(OCC(F)(F)F)cc(OCC(F)(F)F)c2)cc1,-11.9,-0.157,-0.5,9.4,90.3*,-2.4,112.8*,-25.6,
Cc1ccc[n+](CC(=O)/C=C2\N(C)c3ccccc3C2(C)C)c1,-3.4,-0.452,-0.2,2.8,-30.2,1.1,nt,nt,
NC(=O)c1ccccc1OC1CCC1,-6.3,-0.564,nt,-5.8,10.1,0.3,nt,nt,
O=C(Nc1nc(=O)c2ccccc2s1)c1ccccc1,-25.2,-0.484,0.4,nt,36.3*,-1.2,-4.3,-5.7,
COc1ccc(-n2c(SCC(=O)Nc3cc(C)on3)nc3c(c2=O)SCC3)cc1,-13.0,2.39,0.0,3.0,-97.5,2.1,nt,nt,
CC(C)OC(=O)CSc1nnc(C2CCCCC2)n1N,-12.0,2.38,nt,-2.1,1.9,2.1,nt,nt,
CC(C)NC(=O)CSCc1c(F)cccc1Cl,1.8,2.86,-0.5,nt,57.1*,-1.2,-3.0,-6.5,
CS(=O)(=O)N(CCc1ccccc1)CC(=O)N1CCCC1,-12.2,0.162,nt,3.0,1.6,21.1*,nt,nt,S1P4 agonist cf=-1.7;S1P1 agonist=-3.8
NNc1nc2c(-c3ccc(Cl)cc3)nnn2c2ccccc12,3.8,1.23,-0.3,-7.1,-5.3,3.9,nt,nt,
COc1ccccc1C(=O)Oc1ccccc1C(=O)Nc1ccccc1,-2.5,-1.53,-0.1,-16.4,-3.7,0.2,nt,nt,
CC1(C)CC(=O)C(C(c2ccc(F)cc2)C2C(=O)CC(C)(C)CC2=O)C(=O)C1,-1.3,0.0824,-0.5,4.2,-0.3,-0.8,nt,nt,
Cc1ccc(C(=O)Nc2nc3ccccc3n2CCN2CCCC2)cc1,-33.6,1.64,-0.1,-4.3,30.5*,-2.5,8.0,-10.9,
COc1cc2c3nnc(-c4ccccc4)c-3cn(Cc3ccccc3F)c2cc1OC,-16.3,1.39,0.0,11.5,84.1*,-5.3,85.7*,128.1*,
Cc1ccccc1NC(=O)c1ccc(-c2ccc(Cl)cc2Cl)o1,4.8,-0.378,-0.5,nt,-8.4,0.6,nt,nt,
SMILES,MDM2 E3 inh,Dynein transport,Hsp70 act,S1P3 antagonist,S1P4 antag,S1P4 agonist,S1P4 antag cf,S1P1 antagonist,others
O=C(CN1CCCCC1)Nc1scc2c1c(=O)oc1ccccc12,-17.7,1.19,nt,-0.7,-1.8,-0.4,nt,nt,
COc1cccc2[nH]c3c(N4CCCCC4)ncnc3c12,nt,-0.484,-0.5,20.1,2.4,0.4,nt,nt,
CCN(CC)CCNC(=O)c1ccc2c(c1NCCO)C(=O)c1ccccc1C2=O,-9.1,-0.563,nt,8.8,80.8*,0.0,-11.4,-0.9,
CN(C)C(=O)CCCCCCCCC(=O)N(C)C,nt,-0.0349,nt,1.9,-4.8,0.4,nt,nt,
CC(=O)Oc1ccc2cc(-c3nc4ccccc4n3C)c(=O)oc2c1,-11.3,0.69,0.0,-25.4,35.5*,29.7*,37.5*,-53.1,S1P4 agonist cf=15.2*;S1P1 agonist=11.6
O=C(CCN1CCC(c2ccc(Cl)s2)=N1)c1ccc(Cl)s1,-14.4,-0.197,nt,4.0,-4.9,0.1,nt,nt,
Cn1nc(-c2ccc(Cl)cc2)nc2c(=O)n(C)c(=O)nc1-2,-43.4,-2.98,-0.5,nt,89.6*,-9.2,110.4*,87.7*,
Cc1ccccc1CC1(CO)CCCN(C(=O)c2cc(Cl)ccc2F)C1 (stereo not given),nt,1.93,0.1,-1.1,3.7,26.4*,nt,nt,S1P4 agonist cf=-2.4;S1P1 agonist=3.4
COc1ccc(CN(CCN(C)C)c2ccccn2)cc1,nt,-0.828,-0.2,-8.0,-12.6,-0.6,nt,nt,
CCOC(=O)C1CCN(c2ncnc3c2[nH]c2cccc(OC)c23)CC1,3.0,0.592,0.1,16.2,56.1*,0.0,-4.3,26.1,
O=C(O)CSCC(=O)Nc1ccc(Cl)cc1C(F)(F)F,-12.7,0.317,-0.2,7.3,-11.0,-0.6,nt,nt,
Cc1c(/C=C/C(=O)c2ccccc2)cnn1C,0.5,-0.757,0.4,nt,-9.1,0.5,nt,nt,
CC(=O)Nc1cccc(C(=O)/C=C/c2ccc(C)cc2)c1,-14.2,-0.343,0.3,-8.2,45.1*,1.2,55.0*,21.3,
O=C1C(Cl)=C(Nc2ccc(O)cc2)C(=O)c2ccccc21,0.9,-1.48,nt,-20.3,90.1*,13.6*,104.6*,64.8*,S1P4 agonist cf=3.0;S1P1 agonist=-9.9
Clc1ccc2nc(N3CCNCC3)nc(-c3ccccc3)c2c1,-25.8,2.9,-0.3,nt,30.0*,20.4*,39.1*,-47.0,S1P4 agonist cf=12.5*;S1P1 agonist=15.4
COC(=O)COc1ccc(S(=O)(=O)N2CCN(c3ccccc3F)CC2)cc1C,-9.3,0.292,-0.3,-37.4,34.6*,0.1,14.0,-9.1,
